Measurements as given in ChEMBL document CHEMBL4118216, “Adamantyl thioureas as soluble epoxide hydrolase inhibitors” (Bioorg Med Chem Lett, 2018).
≈ marks a conversion by molar mass, not a printed value.

Legend:
[1] = target: T1, Bifunctional epoxide hydrolase 2 (Homo sapiens, UniProt P34913); assay: Inhibition of recombinant human sEH expressed in baculovirus expression system using CMNPC as substrate preincubated for 5 mins followed by substrate addition measured for 10 mins by fluorescent based assay
T1 sequence (P34913 whole entry): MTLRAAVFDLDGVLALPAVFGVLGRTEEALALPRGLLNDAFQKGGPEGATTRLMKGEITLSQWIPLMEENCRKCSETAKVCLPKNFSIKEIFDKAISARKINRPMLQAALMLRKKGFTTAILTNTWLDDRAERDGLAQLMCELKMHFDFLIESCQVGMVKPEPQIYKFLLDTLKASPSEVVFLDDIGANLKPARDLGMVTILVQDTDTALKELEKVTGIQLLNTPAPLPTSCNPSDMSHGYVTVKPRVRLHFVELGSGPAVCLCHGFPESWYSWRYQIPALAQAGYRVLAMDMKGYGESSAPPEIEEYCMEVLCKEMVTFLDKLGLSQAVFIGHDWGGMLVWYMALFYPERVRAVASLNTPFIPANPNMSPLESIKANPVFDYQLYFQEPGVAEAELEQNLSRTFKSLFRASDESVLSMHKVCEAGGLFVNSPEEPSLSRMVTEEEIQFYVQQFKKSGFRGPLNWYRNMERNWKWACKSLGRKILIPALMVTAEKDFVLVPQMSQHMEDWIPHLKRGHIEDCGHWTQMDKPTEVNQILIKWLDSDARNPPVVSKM
In short: (§1)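 Kinetic fluorescent assay giving IC50 values; each value is the mean of three separate experiments.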

[2] = Aqueous solubility of the compound in 0.1 M sodium phosphate buffer at pH 7.4; format: physicochemical
In short: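 Solubility determined in 0.1 M sodium phosphate buffer, pH 7.4, with 1% DMSO present.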

[3] = target: T2, Bifunctional epoxide hydrolase 2 (Rattus norvegicus, UniProt P80299); assay: Inhibition of rat sEH using CMNPC as substrate preincubated for 5 mins followed by substrate addition measured for 10 mins by fluorescent based assay; in short: as §1
T2 sequence (P80299 whole entry): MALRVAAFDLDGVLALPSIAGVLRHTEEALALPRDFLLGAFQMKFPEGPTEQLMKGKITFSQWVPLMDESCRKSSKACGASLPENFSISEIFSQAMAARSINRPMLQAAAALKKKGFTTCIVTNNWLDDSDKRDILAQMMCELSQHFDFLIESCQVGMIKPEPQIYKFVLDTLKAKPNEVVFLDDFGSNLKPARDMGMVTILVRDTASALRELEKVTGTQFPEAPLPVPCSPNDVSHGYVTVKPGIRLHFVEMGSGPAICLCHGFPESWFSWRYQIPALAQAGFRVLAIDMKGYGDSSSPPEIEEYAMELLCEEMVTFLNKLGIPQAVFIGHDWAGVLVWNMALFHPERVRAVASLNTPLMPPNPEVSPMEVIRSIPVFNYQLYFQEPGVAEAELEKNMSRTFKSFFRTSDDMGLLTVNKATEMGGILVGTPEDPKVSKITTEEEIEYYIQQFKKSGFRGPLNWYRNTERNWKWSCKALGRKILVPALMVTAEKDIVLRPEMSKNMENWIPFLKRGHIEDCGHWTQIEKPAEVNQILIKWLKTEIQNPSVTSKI

[4] = target: T3, Bifunctional epoxide hydrolase 2 (Mus musculus, UniProt P34914); assay: Inhibition of recombinant mouse sEH expressed in baculovirus expression system using CMNPC as substrate preincubated for 5 mins followed by substrate addition measured for 10 mins by fluorescent based assay; in short: as §1
T3 sequence (P34914 whole entry): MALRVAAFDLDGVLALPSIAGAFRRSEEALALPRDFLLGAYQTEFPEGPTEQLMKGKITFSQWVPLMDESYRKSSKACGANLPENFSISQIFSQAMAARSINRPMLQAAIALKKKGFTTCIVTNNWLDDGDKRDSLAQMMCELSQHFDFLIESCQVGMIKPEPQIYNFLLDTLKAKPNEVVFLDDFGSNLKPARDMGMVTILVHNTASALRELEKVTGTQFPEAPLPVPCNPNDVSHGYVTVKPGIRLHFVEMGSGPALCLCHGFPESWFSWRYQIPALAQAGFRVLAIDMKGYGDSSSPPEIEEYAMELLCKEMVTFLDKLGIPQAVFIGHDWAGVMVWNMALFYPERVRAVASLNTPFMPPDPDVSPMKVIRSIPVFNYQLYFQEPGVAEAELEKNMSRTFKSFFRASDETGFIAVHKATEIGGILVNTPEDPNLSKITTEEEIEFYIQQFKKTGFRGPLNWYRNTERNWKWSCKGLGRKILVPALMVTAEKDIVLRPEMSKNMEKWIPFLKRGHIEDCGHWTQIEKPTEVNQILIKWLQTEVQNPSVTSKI

Compound	IC50 [1]	solubility [2]	IC50 [3]	IC50 [4]
CC(N=C(S)NCc1ccccc1)C12CC3CC(CC(C3)C1)C2 (stereo unspecified)	234 nM	40 to 50 µM (≈ 13.1 to 16.4 µg/mL)	–	–
O=C(NCCCCNC(=O)NCC12CC3CC(CC(C3)C1)C2)NCC12CC3CC(CC(C3)C1)C2	–	50 to 75 µM (≈ 23.5 to 35.3 µg/mL)	–	–
CC(NC(=O)NCCCCNC(=O)NC(C)C12CC3CC(CC(C3)C1)C2)C12CC3CC(CC(C3)C1)C2 (stereo unspecified)	–	10 to 25 µM (≈ 4.99 to 12.5 µg/mL)	–	–
CC(NC(=O)NCCCCCCCCNC(=O)NC(C)C12CC3CC(CC(C3)C1)C2)C12CC3CC(CC(C3)C1)C2 (stereo unspecified)	–	10 to 25 µM (≈ 5.55 to 13.9 µg/mL)	–	–
O=C(NCCCCCCCCNC(=O)NC1C2CC3CC(C2)CC1C3)NC1C2CC3CC(C2)CC1C3 (stereo unspecified)	–	5 to 10 µM (≈ 2.49 to 4.99 µg/mL)	–	–
O=C(NC12CC3CC(CC(C3)C1)C2)NC12CC3CC(CC(C3)C1)C2	–	5 to 10 µM (≈ 1.64 to 3.29 µg/mL)	–	–
S=C(NCCCCNC(=S)NCC12CC3CC(CC(C3)C1)C2)NCC12CC3CC(CC(C3)C1)C2	–	140 to 160 µM (≈ 70.4 to 80.5 µg/mL)	–	–
CC12CC3CC(C)(C1)CC(NC(=S)NC1C4CC5CC(C4)CC1C5)(C3)C2 (stereo unspecified)	152 nM	80 to 90 µM (≈ 29.8 to 33.5 µg/mL)	–	–
S=C(Nc1ccc(C23CC4CC(CC(C4)C2)C3)cc1)NC12CC3CC(CC(C3)C1)C2	1250 nM	30 to 40 µM (≈ 12.6 to 16.8 µg/mL)	–	–
S=C(NCCCNC(=S)NC12CC3CC(CC(C3)C1)C2)NC12CC3CC(CC(C3)C1)C2	97.6 nM	90 to 100 µM (≈ 41.5 to 46.1 µg/mL)	43.3 nM	74.9 nM
S=C(NCC12CC3CC(CC(C3)C1)C2)NC1C2CC3CC(C2)CC1C3 (stereo unspecified)	902 nM	30 to 40 µM (≈ 10.8 to 14.3 µg/mL)	–	–
Fc1ccc(NC(=S)NCC23CC4CC(CC(C4)C2)C3)cc1	159 nM	150 to 175 µM (≈ 47.8 to 55.7 µg/mL)	–	–
S=C(NCCc1ccccc1)NC1C2CC3CC(C2)CC1C3 (stereo unspecified)	8.2 nM	20 to 30 µM (≈ 6.29 to 9.43 µg/mL)	78.3 nM	108 nM
S=C(NCCCCCCCCNC(=S)NC1C2CC3CC(C2)CC1C3)NC1C2CC3CC(C2)CC1C3 (stereo unspecified)	–	25 to 35 µM (≈ 13.3 to 18.6 µg/mL)	–	–
CC12CC3CC(C)(C1)CC(NC(=S)Nc1ccc(Cl)cc1)(C3)C2	1050 nM	–	–	–
S=C(NCCNC(=S)NC12CC3CC(CC(C3)C1)C2)NC12CC3CC(CC(C3)C1)C2	987 nM	100 to 110 µM (≈ 44.7 to 49.1 µg/mL)	–	–
CC12CC3CC(C)(C1)CC(NC(=S)NC14CC5CC(CC(C5)C1)C4)(C3)C2	16.1 nM	30 to 40 µM (≈ 11.2 to 14.9 µg/mL)	–	–
S=C(NCCc1ccccc1)NCC12CC3CC(CC(C3)C1)C2	133 nM	25 to 30 µM (≈ 8.21 to 9.86 µg/mL)	–	–
S=C(NCCCCCCCCCCNC(=S)NC12CC3CC(CC(C3)C1)C2)NC12CC3CC(CC(C3)C1)C2	15.3 nM	35 to 45 µM (≈ 19.6 to 25.2 µg/mL)	44.4 nM	59.5 nM
CC(NC(=S)Nc1cccc(F)c1)C12CC3CC(CC(C3)C1)C2 (stereo unspecified)	451 nM	35 to 45 µM (≈ 11.6 to 15 µg/mL)	–	–
S=C(Nc1ccc(C23CC4CC(CC(C4)C2)C3)cc1)Nc1ccc(C23CC4CC(CC(C4)C2)C3)cc1	15300 nM	100 to 125 µM (≈ 49.7 to 62.1 µg/mL)	–	–
S=C(NC1C2CC3CC(C2)CC1C3)NC12CC3CC(CC(C3)C1)C2 (stereo unspecified)	14.8 nM	60 to 70 µM (≈ 20.7 to 24.1 µg/mL)	–	–
S=C(NCc1ccccc1)NC1C2CC3CC(C2)CC1C3 (stereo unspecified)	34 nM	65 to 75 µM (≈ 19.5 to 22.5 µg/mL)	60.3 nM	61 nM
S=C(NCCCCCNC(=S)NC12CC3CC(CC(C3)C1)C2)NC12CC3CC(CC(C3)C1)C2	21.1 nM	80 to 90 µM (≈ 39.1 to 44 µg/mL)	46.1 nM	36.2 nM
S=C(Nc1ccc(Cl)cc1)NC12CC3CC(CC(C3)C1)C2	34.7 nM	–	–	–
S=C(NCCCCNC(=S)NC12CC3CC(CC(C3)C1)C2)NC12CC3CC(CC(C3)C1)C2	90.8 nM	90 to 100 µM (≈ 42.7 to 47.5 µg/mL)	123 nM	130 nM
S=C(Nc1ccccc1)NC1C2CC3CC(C2)CC1C3 (stereo unspecified)	229 nM	70 to 80 µM (≈ 20.1 to 22.9 µg/mL)	356 nM	408 nM
CC12CC3CC(C)(C1)CC(NC(=S)Nc1ccc(F)cc1)(C3)C2	551 nM	175 to 200 µM (≈ 58.2 to 66.5 µg/mL)	–	–
